Source: article PMC4120670 (Kidney International, 2014)
Values belong to the molecule of their own block, whether it stands above or below them.

What was measured:
[1] = most prominent effects, clinical; cited from earlier work
OCT2 = target: T1, OCT2 (Homo sapiens, UniProt O15244); assay: Inhibition of OCT2 transport of tetraethylammonium; type: cell-based
T1 sequence (O15244 1-555): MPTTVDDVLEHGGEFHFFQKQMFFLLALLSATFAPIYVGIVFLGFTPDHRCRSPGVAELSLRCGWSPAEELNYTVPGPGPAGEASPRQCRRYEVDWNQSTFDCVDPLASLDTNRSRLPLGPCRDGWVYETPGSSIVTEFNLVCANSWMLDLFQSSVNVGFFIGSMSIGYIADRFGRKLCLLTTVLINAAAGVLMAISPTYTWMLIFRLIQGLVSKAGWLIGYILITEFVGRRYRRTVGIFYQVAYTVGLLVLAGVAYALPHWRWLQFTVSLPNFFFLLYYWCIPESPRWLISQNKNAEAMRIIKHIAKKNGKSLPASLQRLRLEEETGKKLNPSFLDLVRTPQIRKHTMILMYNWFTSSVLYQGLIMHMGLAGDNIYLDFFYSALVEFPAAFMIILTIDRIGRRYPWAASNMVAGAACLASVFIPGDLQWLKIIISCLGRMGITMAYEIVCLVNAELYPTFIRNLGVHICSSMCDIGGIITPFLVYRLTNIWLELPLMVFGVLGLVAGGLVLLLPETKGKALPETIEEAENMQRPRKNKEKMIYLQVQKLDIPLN

OAT2 [2] = target: T2, OAT2 (Homo sapiens, UniProt Q9Y694); assay: Inhibition of OAT2 transport of 3′,5′-cyclic GMP; type: cell-based
T2 sequence (Q9Y694 1-548): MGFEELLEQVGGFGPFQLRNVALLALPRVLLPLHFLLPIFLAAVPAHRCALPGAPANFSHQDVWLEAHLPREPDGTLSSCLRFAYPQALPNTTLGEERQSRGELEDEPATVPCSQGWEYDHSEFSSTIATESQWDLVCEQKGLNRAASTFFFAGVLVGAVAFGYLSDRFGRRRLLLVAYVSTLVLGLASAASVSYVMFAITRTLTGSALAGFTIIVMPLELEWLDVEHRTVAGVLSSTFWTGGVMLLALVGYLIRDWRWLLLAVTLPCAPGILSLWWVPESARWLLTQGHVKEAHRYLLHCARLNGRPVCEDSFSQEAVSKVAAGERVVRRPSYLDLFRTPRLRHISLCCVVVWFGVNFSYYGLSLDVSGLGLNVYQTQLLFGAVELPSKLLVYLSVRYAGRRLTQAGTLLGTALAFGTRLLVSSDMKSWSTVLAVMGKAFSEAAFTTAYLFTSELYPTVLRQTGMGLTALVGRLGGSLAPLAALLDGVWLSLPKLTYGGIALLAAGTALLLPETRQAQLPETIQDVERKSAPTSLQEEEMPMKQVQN

OCT3 = target: T3, OCT3 (Homo sapiens, UniProt O75751); assay: Inhibition of OCT3 transport of 1-methyl-4-phenylpyridinium; type: cell-based
T3 sequence (O75751 1-556): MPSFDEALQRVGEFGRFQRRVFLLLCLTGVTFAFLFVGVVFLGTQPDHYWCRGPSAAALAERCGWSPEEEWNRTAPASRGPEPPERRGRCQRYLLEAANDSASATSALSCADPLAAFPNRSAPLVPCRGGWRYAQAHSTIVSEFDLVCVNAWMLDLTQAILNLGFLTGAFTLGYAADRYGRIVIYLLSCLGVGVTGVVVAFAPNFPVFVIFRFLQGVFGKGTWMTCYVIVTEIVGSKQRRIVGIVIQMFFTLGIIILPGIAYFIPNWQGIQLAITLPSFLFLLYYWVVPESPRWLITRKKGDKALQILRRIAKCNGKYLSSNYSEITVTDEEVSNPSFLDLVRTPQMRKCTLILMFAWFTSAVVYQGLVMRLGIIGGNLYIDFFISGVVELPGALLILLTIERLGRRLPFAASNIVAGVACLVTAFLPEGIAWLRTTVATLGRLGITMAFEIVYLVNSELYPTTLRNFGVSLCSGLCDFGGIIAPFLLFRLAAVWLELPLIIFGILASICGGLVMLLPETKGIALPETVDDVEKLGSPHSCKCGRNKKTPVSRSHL

MATE2-K [3] = target: T4, MATE2-K (Homo sapiens, UniProt Q86VL8); assay: Inhibition of MATE2-K transport of tetraethylammonium; type: cell-based
T4 sequence (Q86VL8 1-566 isoform Q86VL8-3): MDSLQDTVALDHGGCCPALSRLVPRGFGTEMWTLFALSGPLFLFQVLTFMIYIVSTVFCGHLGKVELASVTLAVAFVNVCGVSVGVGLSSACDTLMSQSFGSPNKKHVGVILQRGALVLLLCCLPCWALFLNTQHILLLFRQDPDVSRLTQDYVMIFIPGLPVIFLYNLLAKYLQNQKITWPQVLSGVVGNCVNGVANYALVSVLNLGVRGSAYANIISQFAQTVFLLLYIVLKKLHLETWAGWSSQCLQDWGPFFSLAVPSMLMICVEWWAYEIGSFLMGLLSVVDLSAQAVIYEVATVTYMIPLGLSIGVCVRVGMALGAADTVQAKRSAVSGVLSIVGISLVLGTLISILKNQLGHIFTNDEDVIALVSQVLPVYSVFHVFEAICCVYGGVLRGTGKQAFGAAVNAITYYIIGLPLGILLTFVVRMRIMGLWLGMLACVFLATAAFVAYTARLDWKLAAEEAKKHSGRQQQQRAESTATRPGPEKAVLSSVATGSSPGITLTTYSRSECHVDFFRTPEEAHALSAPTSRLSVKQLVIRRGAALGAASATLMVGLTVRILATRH

[4] = more modest effects, clinical; cited from earlier work
OAT3 [5] = target: T5, OAT3 (Homo sapiens, UniProt Q8TCC7); type: cell-based; settings: transiently transfected HEK293 cells; data not shown
T5 sequence (Q8TCC7 1-542): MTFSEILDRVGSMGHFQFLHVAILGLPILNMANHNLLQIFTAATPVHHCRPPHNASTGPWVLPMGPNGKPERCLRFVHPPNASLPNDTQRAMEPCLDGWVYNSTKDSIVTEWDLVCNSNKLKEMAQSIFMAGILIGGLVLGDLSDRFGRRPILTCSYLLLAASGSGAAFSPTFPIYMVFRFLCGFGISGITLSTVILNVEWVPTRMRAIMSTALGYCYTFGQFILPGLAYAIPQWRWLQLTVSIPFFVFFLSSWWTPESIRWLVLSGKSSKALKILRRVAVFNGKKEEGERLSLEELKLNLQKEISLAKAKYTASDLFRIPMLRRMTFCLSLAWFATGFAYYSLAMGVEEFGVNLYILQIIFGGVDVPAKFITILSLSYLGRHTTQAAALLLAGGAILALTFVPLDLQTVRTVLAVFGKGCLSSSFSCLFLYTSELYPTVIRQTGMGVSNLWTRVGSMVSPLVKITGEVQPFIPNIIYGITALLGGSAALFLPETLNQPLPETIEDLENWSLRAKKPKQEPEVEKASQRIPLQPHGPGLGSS

OAT2 [6] = target: T2, OAT2; assay: Creatinine transport by OAT2 in transiently transfected MDCKII cells; type: cell-based
MATE1 = target: T6, MATE1 (Homo sapiens, UniProt Q96FL8); assay: Creatinine transport by MATE1 in transiently transfected MDCKII cells; type: cell-based
T6 sequence (Q96FL8 1-570): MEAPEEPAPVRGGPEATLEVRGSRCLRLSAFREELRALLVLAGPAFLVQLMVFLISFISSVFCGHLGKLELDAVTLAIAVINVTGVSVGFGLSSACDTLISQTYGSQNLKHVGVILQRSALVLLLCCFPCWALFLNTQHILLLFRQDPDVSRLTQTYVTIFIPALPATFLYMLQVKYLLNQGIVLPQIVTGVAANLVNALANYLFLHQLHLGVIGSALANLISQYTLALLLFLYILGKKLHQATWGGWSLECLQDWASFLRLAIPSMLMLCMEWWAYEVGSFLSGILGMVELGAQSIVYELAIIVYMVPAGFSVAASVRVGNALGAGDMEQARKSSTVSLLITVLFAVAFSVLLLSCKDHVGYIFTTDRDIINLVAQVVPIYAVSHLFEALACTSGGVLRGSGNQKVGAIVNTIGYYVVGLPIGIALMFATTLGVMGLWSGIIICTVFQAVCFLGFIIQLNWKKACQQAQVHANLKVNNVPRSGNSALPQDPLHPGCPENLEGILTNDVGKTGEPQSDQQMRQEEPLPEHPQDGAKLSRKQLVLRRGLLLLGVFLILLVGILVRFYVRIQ
Summary of the method: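 Transiently transfected polarized MDCKII cells were preincubated 20 min in Hank's balanced salt solution with 30 mmol/l NH4Cl. Uptake was started by adding creatinine, 31 μmol/l to 20 mmol/l, to the chamber matching the transporter's apical or basolateral expression. Cells were washed four times with ice-cold PBS and extracted in 1:1 acetonitrile:water. Intracellular substrate was counted radiometrically. Kinetic constants were fitted from concentration dependence over n⩾3 independent experiments.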

MATE2-K [7] = target: T4, MATE2-K; assay: Creatinine transport by MATE2-K in transiently transfected MDCKII cells; type: cell-based
OAT3 [8] = target: T5, OAT3; settings: human OAT3, transiently transfected HEK293 cells; cited from earlier work
[9] = substrate: CN1CC(=O)NC1=N; assay: Creatinine transport by OCT2 in transiently transfected MDCKII cells; type: cell-based, human; settings: other: creatinine transport by OCT2, transiently transfected cells
[10] = substrate: CN1CC(=O)NC1=N; assay: Creatinine transport by OCT3 in transiently transfected MDCKII cells; type: cell-based, human; settings: other: creatinine transport by OCT3, transiently transfected cells
[11] = substrate: CN1CC(=O)NC1=N; assay: Creatinine transport by OAT2 in transiently transfected MDCKII cells; type: cell-based, human; settings: other: creatinine transport by OAT2, transiently transfected cells

IC50 (OCT2): 135 ± 16 µM
IC50 (OAT2 [2]): 72.8 ± 17 µM
IC50 (OCT3): 87.7 ± 55.1 µM
IC50 (MATE2-K [3]): 46.6 ± 7.23 µM
Molecule: CN/C(=N/CCSCc1nc[nH]c1C)NC#N [Cimetidine, cimetidine]
Decreases in creatinine clearance [1]: 15–34 ml/min per 1.73 m^2

Molecule: Cc1cc(/C=C/C#N)cc(C)c1Nc1ccnc(Nc2ccc(C#N)cc2)n1 [Rilpivirine, rilpivirine]
Serum creatinine increases [4]: ~0.1 mg/dL

Molecule: CC(C)c1nc(CN(C)C(=O)N[C@H](C(=O)N[C@@H](Cc2ccccc2)C[C@H](O)[C@H](Cc2ccccc2)NC(=O)OCc2cncs2)C(C)C)cs1 [Ritonavir, ritonavir]
Concentration-dependent inhibition of OAT2-dependent transport (OAT2 [2]; model substrate, curve could not be generated): lack of concentration-dependent inhibition

IC50 (OCT2): 68 ± 5.2 µM
Molecule: COc1cc(Cc2cnc(N)nc2N)cc(OC)c1OC [Trimethoprim, trimethoprim]

Vmax (OAT2 [6]; creatinine transport by OAT2): 117 × 10^4 pmol/min per mRNA copy number
Transport rate for OAT2 relative to OCT2 (OAT2 [6]; physiological creatinine concentration (100 μmol/l), faster than OCT2): 4.7 fold
Transport rate for OAT2 relative to OCT3 (OAT2 [6]; physiological creatinine concentration (100 μmol/l), faster than OCT3): 2.3 fold
Vmax (MATE1; creatinine transport by MATE1): >2 × 10^4 pmol/min per mRNA copy number
Km (MATE1; human, transiently transfected MDCKII cells expressing MATE1): > 2000 µM
Vmax (MATE2-K [7]; creatinine transport by MATE2-K): >20 × 10^4 pmol/min per mRNA copy number
Km (MATE2-K [7]; human, transiently transfected MDCKII cells expressing MATE2-K): > 2000 µM
Molecule: CN1CC(=O)NC1=N [creatinine]
OAT3-dependent transport of creatinine (OAT3 [5]): no OAT3-dependent transport of creatinine was observed
Increase in creatinine accumulation over mock transfection (OAT3 [8]): 60%

B1: OCT2 (Homo sapiens) (protein)
chain: MPTTVDDVLEHGGEFHFFQKQMFFLLALLSATFAPIYVGIVFLGFTPDHRCRSPGVAELSLRCGWSPAEELNYTVPGPGPAGEASPRQCRRYEVDWNQSTFDCVDPLASLDTNRSRLPLGPCRDGWVYETPGSSIVTEFNLVCANSWMLDLFQSSVNVGFFIGSMSIGYIADRFGRKLCLLTTVLINAAAGVLMAISPTYTWMLIFRLIQGLVSKAGWLIGYILITEFVGRRYRRTVGIFYQVAYTVGLLVLAGVAYALPHWRWLQFTVSLPNFFFLLYYWCIPESPRWLISQNKNAEAMRIIKHIAKKNGKSLPASLQRLRLEEETGKKLNPSFLDLVRTPQIRKHTMILMYNWFTSSVLYQGLIMHMGLAGDNIYLDFFYSALVEFPAAFMIILTIDRIGRRYPWAASNMVAGAACLASVFIPGDLQWLKIIISCLGRMGITMAYEIVCLVNAELYPTFIRNLGVHICSSMCDIGGIITPFLVYRLTNIWLELPLMVFGVLGLVAGGLVLLLPETKGKALPETIEEAENMQRPRKNKEKMIYLQVQKLDIPLN
Km [9]: 1860 ± 370 µM

B2: OCT3 (Homo sapiens) (protein)
chain: MPSFDEALQRVGEFGRFQRRVFLLLCLTGVTFAFLFVGVVFLGTQPDHYWCRGPSAAALAERCGWSPEEEWNRTAPASRGPEPPERRGRCQRYLLEAANDSASATSALSCADPLAAFPNRSAPLVPCRGGWRYAQAHSTIVSEFDLVCVNAWMLDLTQAILNLGFLTGAFTLGYAADRYGRIVIYLLSCLGVGVTGVVVAFAPNFPVFVIFRFLQGVFGKGTWMTCYVIVTEIVGSKQRRIVGIVIQMFFTLGIIILPGIAYFIPNWQGIQLAITLPSFLFLLYYWVVPESPRWLITRKKGDKALQILRRIAKCNGKYLSSNYSEITVTDEEVSNPSFLDLVRTPQMRKCTLILMFAWFTSAVVYQGLVMRLGIIGGNLYIDFFISGVVELPGALLILLTIERLGRRLPFAASNIVAGVACLVTAFLPEGIAWLRTTVATLGRLGITMAFEIVYLVNSELYPTTLRNFGVSLCSGLCDFGGIIAPFLLFRLAAVWLELPLIIFGILASICGGLVMLLPETKGIALPETVDDVEKLGSPHSCKCGRNKKTPVSRSHL
Km [10]: 1320 ± 380 µM

B3: OAT2 (Homo sapiens) (protein)
chain: MGFEELLEQVGGFGPFQLRNVALLALPRVLLPLHFLLPIFLAAVPAHRCALPGAPANFSHQDVWLEAHLPREPDGTLSSCLRFAYPQALPNTTLGEERQSRGELEDEPATVPCSQGWEYDHSEFSSTIATESQWDLVCEQKGLNRAASTFFFAGVLVGAVAFGYLSDRFGRRRLLLVAYVSTLVLGLASAASVSYVMFAITRTLTGSALAGFTIIVMPLELEWLDVEHRTVAGVLSSTFWTGGVMLLALVGYLIRDWRWLLLAVTLPCAPGILSLWWVPESARWLLTQGHVKEAHRYLLHCARLNGRPVCEDSFSQEAVSKVAAGERVVRRPSYLDLFRTPRLRHISLCCVVVWFGVNFSYYGLSLDVSGLGLNVYQTQLLFGAVELPSKLLVYLSVRYAGRRLTQAGTLLGTALAFGTRLLVSSDMKSWSTVLAVMGKAFSEAAFTTAYLFTSELYPTVLRQTGMGLTALVGRLGGSLAPLAALLDGVWLSLPKLTYGGIALLAAGTALLLPETRQAQLPETIQDVERKSAPTSLQEEEMPMKQVQN
Km [11]: 986 ± 177 µM
